Data from ChEMBL document CHEMBL1781963, “Discovery of novel hepatoselective HMG-CoA reductase inhibitors for treating hypercholesterolemia: a bench-to-bedside case study on tissue selective drug distribution” (Bioorg Med Chem Lett, 2011).

Legend:
[1] = Lipophilicity, log D of the compound at pH 7.4 by shake flask method; type: physicochemical; conditions: buffer
Procedure, shortened: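 Log D at pH 7.4 by shake flask.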

OATP1B3 = target: T1, OATP1B3 (Homo sapiens, UniProt Q9NPD5); experiment: Drug uptake by human hepatic OATP1B3 transporter expressed in HEK293 cells at 1 uM relative to wild-type HEK293 cells; type: ADME, cell-based; conditions: HEK293 cells expressing human OATP1B3, read-out: FC
T1 sequence (Q9NPD5 whole entry): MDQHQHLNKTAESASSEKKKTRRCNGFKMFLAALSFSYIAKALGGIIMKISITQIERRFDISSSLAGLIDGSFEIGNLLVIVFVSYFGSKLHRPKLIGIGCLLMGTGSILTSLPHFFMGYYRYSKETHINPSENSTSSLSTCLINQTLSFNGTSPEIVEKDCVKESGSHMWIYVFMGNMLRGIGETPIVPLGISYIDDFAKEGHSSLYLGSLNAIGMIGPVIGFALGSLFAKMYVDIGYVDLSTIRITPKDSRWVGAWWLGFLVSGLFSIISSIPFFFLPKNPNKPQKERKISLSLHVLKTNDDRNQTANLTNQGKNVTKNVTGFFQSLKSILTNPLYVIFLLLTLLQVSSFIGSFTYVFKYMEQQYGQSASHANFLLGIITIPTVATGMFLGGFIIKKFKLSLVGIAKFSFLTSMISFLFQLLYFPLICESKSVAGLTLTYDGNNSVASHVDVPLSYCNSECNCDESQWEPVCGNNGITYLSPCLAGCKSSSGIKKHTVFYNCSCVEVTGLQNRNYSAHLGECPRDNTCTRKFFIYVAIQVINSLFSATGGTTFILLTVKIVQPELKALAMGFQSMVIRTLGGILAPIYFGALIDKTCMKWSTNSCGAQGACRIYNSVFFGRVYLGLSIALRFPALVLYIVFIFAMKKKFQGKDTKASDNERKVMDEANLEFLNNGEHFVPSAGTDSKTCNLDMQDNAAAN
Procedure, shortened: (§1)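 Individual hepatic OATP transporters were over-expressed in CHO or HEK293 cells: rat rOatp1a1, rOatp1a4 and rOatp1b2, and human hOATP1B1, hOATP1B3 and hOATP2B1. Substrate uptake is expressed as fold difference relative to the wild-type parental line. Rosuvastatin/pravastatin served as positive control and midazolam as negative control in each assay.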

[2] = Fraction unbound in rat plasma at 0.5 ug/ml; type: ADME, cell-free
Procedure, shortened: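 Unbound fraction in rat, dog or human plasma, measured at a drug concentration of 0.5 μg/mL.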

OATP1B2 = target: T2, OATP1B2 (Rattus norvegicus, UniProt Q9QZX8); experiment: Drug uptake by rat hepatic OATP1B2 transporters expressed in CHO cells at 10 uM relative to wild type CHO cells; type: ADME, cell-based; conditions: CHO cells expressing rat OATP1B2, read-out: FC; procedure, shortened: as §1
T2 sequence (Q9QZX8 whole entry): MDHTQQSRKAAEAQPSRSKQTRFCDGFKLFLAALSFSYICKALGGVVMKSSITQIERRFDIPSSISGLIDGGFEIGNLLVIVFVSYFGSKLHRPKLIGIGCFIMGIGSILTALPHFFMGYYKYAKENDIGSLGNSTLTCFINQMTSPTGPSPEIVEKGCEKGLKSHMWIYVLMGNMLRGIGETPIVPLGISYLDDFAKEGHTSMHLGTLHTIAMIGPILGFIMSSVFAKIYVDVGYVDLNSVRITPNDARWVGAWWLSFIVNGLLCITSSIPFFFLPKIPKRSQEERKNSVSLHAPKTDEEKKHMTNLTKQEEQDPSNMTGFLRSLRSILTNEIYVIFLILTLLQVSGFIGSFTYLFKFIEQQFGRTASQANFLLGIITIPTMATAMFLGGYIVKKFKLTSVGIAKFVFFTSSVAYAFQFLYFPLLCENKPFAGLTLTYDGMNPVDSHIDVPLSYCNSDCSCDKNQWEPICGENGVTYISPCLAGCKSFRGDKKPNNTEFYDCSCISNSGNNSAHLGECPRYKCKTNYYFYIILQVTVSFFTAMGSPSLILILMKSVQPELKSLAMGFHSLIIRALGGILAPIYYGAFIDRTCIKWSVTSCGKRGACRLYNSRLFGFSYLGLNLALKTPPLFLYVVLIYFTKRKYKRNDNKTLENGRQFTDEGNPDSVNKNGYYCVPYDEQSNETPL

OATP1B1 = target: T3, OATP1B1 (Homo sapiens, UniProt Q9Y6L6); experiment: Drug uptake by human hepatic OATP1B1 transporter expressed in HEK293 cells at 1 uM relative to wild type HEK293 cells; type: ADME, cell-based; conditions: HEK293 cells expressing human OATP1B1, read-out: FC; procedure, shortened: as §1
T3 sequence (Q9Y6L6 whole entry): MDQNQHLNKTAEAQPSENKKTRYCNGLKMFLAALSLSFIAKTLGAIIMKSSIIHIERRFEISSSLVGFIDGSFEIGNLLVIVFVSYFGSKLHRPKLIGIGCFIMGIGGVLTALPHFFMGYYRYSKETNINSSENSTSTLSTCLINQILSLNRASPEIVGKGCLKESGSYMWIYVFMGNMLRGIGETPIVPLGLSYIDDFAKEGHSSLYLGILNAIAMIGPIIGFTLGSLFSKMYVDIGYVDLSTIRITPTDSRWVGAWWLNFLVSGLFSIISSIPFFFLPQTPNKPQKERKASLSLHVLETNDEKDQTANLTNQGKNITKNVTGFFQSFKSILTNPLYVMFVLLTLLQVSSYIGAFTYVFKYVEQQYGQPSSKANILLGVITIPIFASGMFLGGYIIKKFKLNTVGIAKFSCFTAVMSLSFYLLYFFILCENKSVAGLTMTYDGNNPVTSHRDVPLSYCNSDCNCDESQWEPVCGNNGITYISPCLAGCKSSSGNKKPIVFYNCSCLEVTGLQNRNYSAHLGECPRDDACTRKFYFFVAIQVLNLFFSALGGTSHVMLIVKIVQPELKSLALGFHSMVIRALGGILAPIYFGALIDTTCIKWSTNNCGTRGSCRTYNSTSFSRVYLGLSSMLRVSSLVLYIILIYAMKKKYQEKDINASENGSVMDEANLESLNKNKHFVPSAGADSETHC

Cavia porcellus = experiment: Hypolipidemic activity in chow fed Hartley guinea pig assessed as reduction of LDL level administered orally for 7 days measured on day 8 after 2 hrs post dose; type: functional; conditions: po
Procedure, shortened: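 Guinea pigs were dosed daily for seven days and sacrificed 2 h after the final dose. Plasma LDL was measured and reported as mean ± SEM % change from the control group, n = 8/group.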

Hepatocyte [3] = experiment: Drug uptake in sandwich-cultured human hepatocytes assessed per mg of protein at 1 uM; type: ADME, cell-based
Procedure, shortened: (§2)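 Rat or human hepatocytes were cultured in sandwich configuration with a Matrigel overlay and compound uptake was measured. Active uptake was assessed by inhibition with the pan-OATP inhibitor rifamycin SV. Rosuvastatin/pravastatin served as positive control and midazolam as negative control.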

Hepatocyte [4] = experiment: Drug uptake in sandwich-cultured rat hepatocytes assessed per mg of protein at 1 uM; type: ADME, cell-based; procedure, shortened: as §2

| Compound | logD [1] | uptake ratio at 1 µM (OATP1B3) | fraction unbound at 0.5 ug/ml [2] | uptake ratio at 10 µM (OATP1B2) | uptake ratio at 1 µM (OATP1B1) | ED50 (Cavia porcellus) | Drug uptake (Hepatocyte [3]) | Drug uptake (Hepatocyte [4]) |
| --- | --- | --- | --- | --- | --- | --- | --- | --- |
| O=C([O-])C[C@H](O)C[C@H](O)CCn1c(-c2ccc(F)cc2)nc(C(=O)NCc2cccc(F)c2)c1C1CC1.[Na+] | 0.51 | 34.5 | 0.15 | 1.7 | 49 | 5.9 mg/kg | 1.5 pmol/min/mg | 17 pmol/min/mg |
| Cc1ccc(CNC(=O)c2nn(-c3ccc(F)cc3)c(CC[C@@H](O)C[C@@H](O)CC(=O)O)c2C(C)C)cc1 | 0.24 | 11.1 | 0.016 | 2.6 | 21.6 | 3.6 mg/kg | 7.8 pmol/min/mg | 14 pmol/min/mg |
| Cc1ncc2n1-c1ccc(Cl)cc1C(c1ccccc1F)=NC2 [MIDAZOLAM] | – | 0.9 | – | 1.3 | 0.6 | – | – | – |
| CC[C@H](C)C(=O)O[C@H]1C[C@H](O)C=C2C=C[C@H](C)[C@H](CC[C@@H](O)C[C@@H](O)CC(=O)O)[C@H]21 [PRAVASTATIN] | – | 13 | – | 7 | 73.7 | 73.3 mg/kg | – | – |
| CC(C)c1nc(N(C)S(C)(=O)=O)nc(-c2ccc(F)cc2)c1/C=C/[C@@H](O)C[C@@H](O)CC(=O)O [ROSUVASTATIN] | 1.01 | 3.7 | 0.06 | – | 14.4 | 13.5 mg/kg | 8 pmol/min/mg | 24 pmol/min/mg |
